High-throughput results (PubChem)
In the library only some 6.3% were active in any assay of this set; here they are far more common.
E coli WT exp: E. coli BW25113 growth inhibition, expanded screen; 98,000 compounds, 0.15% hits; AID 710; growth inhibition, % at 100 µM; OD600 absorbance;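 active = growth inhibition above about 50% at one test dose, limit read from the data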;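 note: growth measured after 20 h incubation at 37 °C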
PostGolgi yeast: growth inhibition of a yeast mutant, post-Golgi transport screen; post-Golgi transport phenotypic cell assay; inhibition, % at 10 µM; 98,000 compounds, 0.9% hits; AID 739;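 note: yeast cells grown in 1536-well plates; yeast grown about 18 h at 30C before absorbance read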
PostGolgi ctrl: growth of the yeast control strain, post-Golgi counter-screen | efflux-deficient yeast background strain, growth absorbance A615, 16 h | inhibition, % at 10 µM | 98,000 compounds, 5% hits
tolC growth inh: E. coli tolC mutant growth inhibition; E. coli BW25113 tolC mutant growth, OD615; growth inhibition, % at 10 µM (by protocol); 65,000 compounds, 2.2% hits; AID 573;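 active = growth inhibition at or above a cutoff equal to the mean over every tested compound plus 3 SD, cut at about 60% in these data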;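 note: growth measured after 20 h incubation at 37 °C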
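Test system: E. coli BW25113 ΔtolC::kan bacteria | Medium: Kanamycin-containing LB broth (50 µg/mL) | Dosing: One dose of 10 µM final | Times: 20 h incubation with compound, 37 °C | Detection: Optical density read at 615 nm | Read-out basis: Percent growth inhibition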
Large screens that a line does not name were inactive. Cut-off read from the data, not from the text of the source, unless noted: active = inhibition above about 30%; inactive = the rest.

Cn1c(CNc2ccc(Cl)cc2)nnc1SCc1ccccc1	PostGolgi yeast 105.3, PostGolgi ctrl 95.9
CCOC(=O)CCn1cc(F)c(=O)n(Cc2ccccc2)c1=O	none
CS(=O)(=O)N(CC(=O)N1CCN(Cc2ccc3c(c2)OCO3)CC1)Cc1ccc(Cl)cc1	none (no result: tolC growth inh)
N/N=c1\sc2ccccc2n1-c1ccccc1	PostGolgi ctrl 30 (no result: tolC growth inh)
c1ccc2c(c1)ncn2CCCCOc1ccc2c(c1)CCC2	PostGolgi ctrl 37 (no result: tolC growth inh)
N#Cc1c(N)nc2c(c1-c1cccc(O)c1)CCCCCC2	none
CCCCCn1c(-c2ccco2)nc2nc3ccccc3nc21	tolC growth inh 76.9
C(=C\c1ccccc1)/CN1CCN(c2ncnc3c2oc2ccccc23)CC1	PostGolgi ctrl 31, tolC growth inh 100
Cc1cccc2cc(CN(Cc3ccc(F)cc3)C(=O)N(C)C)c3nnnn3c12	PostGolgi ctrl 32
CN(Cc1nc(-c2cccnc2)no1)S(=O)(=O)c1ccc(Br)cc1	none
COC(=O)C(/C=N/OCc1ccc([N+](=O)[O-])cc1)NC(=O)c1cccc(Cl)c1 (stereo unspecified)	none (no result: tolC growth inh)
CCOC(=O)N1CCN(C(=O)Nc2ccc(Cl)cc2)CC1	PostGolgi ctrl 35.7
Cc1cc(C)n(CCOc2ccc(Cl)cc2Cl)n1	PostGolgi ctrl 35
Cc1nc2cc(-c3cccc(F)c3)nn2c(C)c1CCC(=O)NC(C)CCc1ccco1 (stereo unspecified)	PostGolgi yeast 41
Cn1c2c(c(=O)n(C)c1=O)C(C(F)(F)F)(C(F)(F)F)N=C(c1ccc(Cl)cc1)N2	PostGolgi yeast 47, PostGolgi ctrl 68 (no result: tolC growth inh)
Cc1ccc(C)c(S(=O)(=O)Nc2ccccc2C(=O)Nc2ccccc2N2CCOCC2)c1	none (no result: tolC growth inh)
CCCCC(=O)NC(Nc1nc(C2CC2)cs1)(C(=O)OCC)C(F)(F)F (stereo unspecified)	PostGolgi ctrl 35.7
O=C(CCC1CCCCC1)N1CCN(Cc2ccc3c(c2)OCO3)CC1	PostGolgi yeast 73, PostGolgi ctrl 38
COc1ccccc1N1CCN(C(=O)c2cc(C3CC3)on2)CC1	none
CCOC(=O)c1cc(C(C)=O)n2ccccc12	none (no result: tolC growth inh)
O=C(Nc1ccc(Cl)cc1)N1CCSCC1	PostGolgi ctrl 43.8
CCOc1ccccc1C(=O)Nc1cc(Cl)ccc1O	PostGolgi ctrl 87, tolC growth inh 100
COC(=O)c1cn(CC(=O)N2CCCCC2C)c2ccccc12 (stereo unspecified)	none (no result: tolC growth inh)
CCC(C)NS(=O)(=O)c1ccc(OC)c(Cl)c1Cl (stereo unspecified)	none (no result: tolC growth inh)
C=CCn1c(SCC(=O)N2CCc3ccccc3C2)nc2sc(C)cc2c1=O	PostGolgi ctrl 50 (no result: tolC growth inh)
Cn1c(=O)c2c(SCc3ccccn3)nc(CC(C)(C)C)nc2n(C)c1=O	PostGolgi ctrl 34.1 (no result: tolC growth inh)
O=C(COC(=O)CCC(=O)Nc1nccs1)NCc1ccco1	none
NC12CC3CC(C1)CC(CO)(C3)O2	none
CC1CCN(C(=O)C2CCN(S(=O)(=O)c3cccc4nonc34)CC2)CC1	PostGolgi ctrl 31 (no result: tolC growth inh)
CCC(c1nnnn1Cc1cccs1)N1CCN(C2CCCC2)CC1 (stereo unspecified)	none
CCOC(=O)N1CCN(C(=O)C2CCCN(S(=O)(=O)c3ccc(C)cc3)C2)CC1 (stereo unspecified)	none (no result: tolC growth inh)
CCOc1ccccc1C(=O)Nc1cc(OC)ccc1OC	PostGolgi ctrl 47
COc1ccc(/C=C(/C(=O)Nc2ccccc2C(=O)N2CCCC2)c2ccccc2)cc1	PostGolgi ctrl 36 (no result: tolC growth inh)
COc1ccc(OC)c(S(=O)(=O)Nc2ccc(O)c(Sc3ncn[nH]3)c2)c1	PostGolgi ctrl 43
O=C(CSc1nc2ccccc2o1)Nc1ccccc1N1CCCCCC1	tolC growth inh 73
COC(=O)c1c(NC(=O)c2ccccc2)sc(C(=O)c2ccccc2)c1C	none (no result: tolC growth inh)
CCC(C)(C)n1nnnc1CN(Cc1ccc(Cl)cc1)Cc1ccco1	tolC growth inh 81
COc1ccccc1OCc1ccc(C(=O)N2N=C(C(F)F)CC2(O)C(F)F)o1 (stereo unspecified)	none (no result: tolC growth inh)
CCOc1cccc(Oc2ccc(C(F)(F)F)cn2)c1	PostGolgi ctrl 33.9
C=CCn1c(CNc2ccc(C)cc2)nnc1SCC(=O)N/N=C/c1ccc(O)cc1	none (no result: tolC growth inh)
Cc1ccc(CNC(=O)Cn2c([N+](=O)[O-])cnc2C)cc1	none (no result: tolC growth inh)
CN(CC(=O)NCc1ccncc1)S(=O)(=O)c1ccc(F)cc1	none (no result: tolC growth inh)
CCCS(=O)(=O)N1CCCC(C(=O)NCCCN(C)c2ccccc2)C1 (stereo unspecified)	none
Clc1ccc(Oc2nc(Oc3ccc(Cl)cc3)nc(N3CCOCC3)n2)cc1	none
c1ccc(COc2ccc(Nc3ncnc4nc[nH]c34)cc2)cc1	PostGolgi ctrl 70
Cc1ccc(-n2nnnc2Sc2nc([N+](=O)[O-])nn2C)cc1C	none (no result: tolC growth inh)
Cc1ccc(C)n1CCN1CCN(CC(=O)Nc2ccc(S(N)(=O)=O)cc2)CC1	PostGolgi ctrl 37
CCC(C)(C)n1nnnc1C(c1cccnc1)N1CCN(c2cccc(C(F)(F)F)c2)CC1 (stereo unspecified)	PostGolgi yeast 86, PostGolgi ctrl 96 (no result: tolC growth inh)
COc1cc(-c2c(C#N)c(N)nc3c2CCCC3)ccc1O	none
CCC(C)N1CC(C(=O)NC2CCCCC2)CC1=O (stereo unspecified)	PostGolgi ctrl 33
CCn1c(N)c(C(=O)NCC2CCCO2)sc1=S (stereo unspecified)	none
COC(=O)c1ccc(N2CCC(c3cc(-c4ccc(OC)cc4)n[nH]3)CC2)c([N+](=O)[O-])c1	none (no result: tolC growth inh)
